Test results from ChEMBL document CHEMBL3112482, “Nonclassical antifolates, part 5. Benzodiazepine analogs as a new class of DHFR inhibitors: synthesis, antitumor testing and molecular modeling study” (Eur J Med Chem, 2014).

Experiments:
[1] = Growth inhibition of human SF539 cells at 10 uM after 48 hrs; format: functional; details: SF-539, 48 h, read-out: GI
Summary of the method: (§1)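 NCI 60-cell-line disease-oriented human tumor panel, single-dose primary screen at 10 µM. Data given as mean-graph percent growth of treated cells, reported as percent growth inhibition (GI %).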

MDA-MB-231 = assay: Growth inhibition of human MDA-MB-231 cells at 10 uM after 48 hrs; format: functional; details: MDA-MB-231, 48 h, read-out: GI
Summary of the method: (§2)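 Single-dose primary screen in the NCI 60 human tumour cell line panel, run at the NCI facility. The panel covers nine subpanels: leukaemia, non-small cell lung, colon, CNS, melanoma, ovarian, renal, prostate and breast. Read-out was percent growth of treated cells, shown as a mean graph and reported as percent growth inhibition.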

Dihydrofolate reductase = molecular target: T1, Dihydrofolate reductase (Bos taurus, UniProt P00376); assay: Inhibition of bovine liver DHFR measured for every 1 min of 10 mins
T1 sequence (P00376 whole entry): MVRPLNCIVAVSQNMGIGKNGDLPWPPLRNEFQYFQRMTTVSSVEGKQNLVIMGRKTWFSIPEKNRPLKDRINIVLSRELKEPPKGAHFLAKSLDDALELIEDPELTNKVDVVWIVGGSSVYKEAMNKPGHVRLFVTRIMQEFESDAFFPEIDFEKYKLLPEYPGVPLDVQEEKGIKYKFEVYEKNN

NCI-H322M = assay: Growth inhibition of human NCI-H322M cells at 10 uM after 48 hrs; format: functional; details: read-out: GI; summary of the method: as §2
NCI-H23 = assay: Growth inhibition of human NCI-H23 cells at 10 uM after 48 hrs; format: functional; details: NCI-H23, 48 h, read-out: GI; summary of the method: as §2
K562 = assay: Growth inhibition of human K562 cells at 10 uM after 48 hrs; format: functional; details: K562, 48 h, read-out: GI; summary of the method: as §2
[2] = Growth inhibition of human UO31 cells at 10 uM after 48 hrs; format: functional; details: UO-31, 48 h, read-out: GI; summary of the method: as §1
CCRF-CEM = assay: Growth inhibition of human CCRF-CEM cells at 10 uM after 48 hrs; format: functional; details: read-out: GI; summary of the method: as §2
A498 = assay: Growth inhibition of human A498 cells at 10 uM after 48 hrs; format: functional; details: A498, 48 h, read-out: GI; summary of the method: as §2
[3] = Growth inhibition of human EKVX cells at 10 uM after 48 hrs; format: functional; details: read-out: GI; summary of the method: as §2
SNB-75 = assay: Growth inhibition of human SNB75 cells at 10 uM after 48 hrs; format: functional; details: SNB-75, 48 h, read-out: GI; summary of the method: as §1
[4] = Growth inhibition of human HOP92 cells at 10 uM after 48 hrs; format: functional; details: HOP-92, 48 h, read-out: GI; summary of the method: as §2
SR = assay: Growth inhibition of human SR cells at 10 uM after 48 hrs; format: functional; details: read-out: GI; summary of the method: as §1
KM12 = assay: Growth inhibition of human KM12 cells at 10 uM after 48 hrs; format: functional; details: KM12, 48 h, read-out: GI; summary of the method: as §2
HL-60(TB) = assay: Growth inhibition of human HL-60(TB) cells at 10 uM after 48 hrs; format: functional; details: HL-60, 48 h, read-out: GI
Summary of the method: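 NCI 60-cell-line human tumour panel covering nine subpanels (leukaemia, non-small cell lung, colon, CNS, melanoma, ovarian, renal, prostate, breast), run at the NCI facility. Primary screen tested a single dose of each compound. Read-out was percent growth of treated cells versus untreated cells, reported from the mean graph as percentage growth inhibition.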

IGROV-1 = assay: Growth inhibition of human IGROV1 cells at 10 uM after 48 hrs; format: functional; details: IGROV-1, 48 h, read-out: GI; summary of the method: as §2
[5] = Growth inhibition of human NCI-ADR-RES cells at 10 uM after 48 hrs; format: functional; details: read-out: GI; summary of the method: as §2
PC-3 = assay: Growth inhibition of human PC3 cells at 10 uM after 48 hrs; format: functional; details: PC-3, 48 h, read-out: GI; summary of the method: as §2
SK-MEL-5 = assay: Growth inhibition of human SK-MEL-5 cells at 10 uM after 48 hrs; format: functional; details: SK-MEL-5, 48 h, read-out: GI; summary of the method: as §1
MCF7 = assay: Growth inhibition of human MCF7 cells at 10 uM after 48 hrs; format: functional; details: MCF7, 48 h, read-out: GI; summary of the method: as §2
NCI-H460 = assay: Growth inhibition of human NCI-H460 cells at 10 uM after 48 hrs; format: functional; details: NCI-H460, 48 h, read-out: GI; summary of the method: as §2
786-0 = assay: Growth inhibition of human 786-0 cells at 10 uM after 48 hrs; format: functional; details: 786-0, 48 h, read-out: GI; summary of the method: as §2
SW-620 = assay: Growth inhibition of human SW620 cells at 10 uM after 48 hrs; format: functional; details: SW-620, 48 h, read-out: GI; summary of the method: as §1
SF-268 = assay: Growth inhibition of human SF268 cells at 10 uM after 48 hrs; format: functional; details: SF-268, 48 h, read-out: GI; summary of the method: as §1
SK-OV-3 = assay: Growth inhibition of human SKOV3 cells at 10 uM after 48 hrs; format: functional; details: SK-OV-3, 48 h, read-out: GI; summary of the method: as §1
[6] = Growth inhibition of human OVCAR5 cells at 10 uM after 48 hrs; format: functional; details: OVCAR-5, 48 h, read-out: GI; summary of the method: as §2
T47D = assay: Growth inhibition of human T47D cells at 10 uM after 48 hrs; format: functional; details: read-out: GI; summary of the method: as §1
MDA-MB-468 = assay: Growth inhibition of human MDA-MB-468 cells at 10 uM after 48 hrs; format: functional; details: MDA-MB-468, 48 h, read-out: GI; summary of the method: as §2
CAKI-1 = assay: Growth inhibition of human CAKI-1 cells at 10 uM after 48 hrs; format: functional; details: CAKI-1, 48 h, read-out: GI; summary of the method: as §2
DU-145 = assay: Growth inhibition of human DU145 cells at 10 uM after 48 hrs; format: functional; details: DU-145, 48 h, read-out: GI; summary of the method: as §2
SNB-19 = assay: Growth inhibition of human SNB19 cells at 10 uM after 48 hrs; format: functional; details: SNB-19, 48 h, read-out: GI; summary of the method: as §1
[7] = Growth inhibition of human Hs 578T cells at 10 uM after 48 hrs; format: functional; details: read-out: GI; summary of the method: as §2
ACHN = assay: Growth inhibition of human ACHN cells at 10 uM after 48 hrs; format: functional; details: read-out: GI; summary of the method: as §2
[8] = Growth inhibition of human HCC2998 cells at 10 uM after 48 hrs; format: functional; details: HCC 2998, 48 h, read-out: GI; summary of the method: as §2
SK-MEL-28 = assay: Growth inhibition of human SK-MEL-28 cells at 10 uM after 48 hrs; format: functional; details: SK-MEL-28, 48 h, read-out: GI; summary of the method: as §1
[9] = Growth inhibition of human RXF393 cells at 10 uM after 48 hrs; format: functional; details: RXF 393, 48 h, read-out: GI; summary of the method: as §2
[10] = Growth inhibition of human UACC257 cells at 10 uM after 48 hrs; format: functional; details: UACC-257, 48 h, read-out: GI; summary of the method: as §1
TK-10 = assay: Growth inhibition of human TK10 cells at 10 uM after 48 hrs; format: functional; details: TK-10, 48 h, read-out: GI; summary of the method: as §1
[11] = Growth inhibition of human OVCAR4 cells at 10 uM after 48 hrs; format: functional; details: OVCAR-4, 48 h, read-out: GI; summary of the method: as §2

Nc1nc2c(c(-c3ccc(Br)cc3)n1)CCC/C2=C\c1ccc(Br)cc1
inhibition of growth at 10 µM [1]: < 30% | inhibition of growth at 10 µM (MDA-MB-231): < 30% | IC50 (Dihydrofolate reductase): 16 µM | inhibition of growth at 10 µM (NCI-H322M): < 30% | inhibition of growth at 10 µM (NCI-H23): < 30% | inhibition of growth at 10 µM (K562): < 30% | inhibition of growth at 10 µM [2]: < 30% | inhibition of growth at 10 µM (CCRF-CEM): < 30% | inhibition of growth at 10 µM (A498): < 30% | inhibition of growth at 10 µM [3]: < 30% | inhibition of growth at 10 µM (SNB-75): < 30% | inhibition of growth at 10 µM [4]: < 30% | inhibition of growth at 10 µM (SR): 54.1% | inhibition of growth at 10 µM (KM12): 53% | inhibition of growth at 10 µM (HL-60(TB)): < 30% | inhibition of growth at 10 µM (IGROV-1): < 30% | inhibition of growth at 10 µM [5]: < 30% | inhibition of growth at 10 µM (PC-3): < 30% | inhibition of growth at 10 µM (SK-MEL-5): < 30% | inhibition of growth at 10 µM (MCF7): 61.4% | inhibition of growth at 10 µM (NCI-H460): < 30% | inhibition of growth at 10 µM (786-0): < 30% | inhibition of growth at 10 µM (SW-620): < 30% | inhibition of growth at 10 µM (SF-268): < 30% | inhibition of growth at 10 µM (SK-OV-3): < 30% | inhibition of growth at 10 µM [6]: < 30% | inhibition of growth at 10 µM (T47D): < 30% | inhibition of growth at 10 µM (MDA-MB-468): < 30% | inhibition of growth at 10 µM (CAKI-1): < 30% | inhibition of growth at 10 µM (DU-145): < 30% | inhibition of growth at 10 µM (SNB-19): < 30% | inhibition of growth at 10 µM [7]: < 30% | inhibition of growth at 10 µM (ACHN): < 30% | inhibition of growth at 10 µM [8]: 51.5% | inhibition of growth at 10 µM (SK-MEL-28): < 30% | inhibition of growth at 10 µM [9]: < 30% | inhibition of growth at 10 µM [10]: < 30% | inhibition of growth at 10 µM (TK-10): < 30% | inhibition of growth at 10 µM [11]: < 30%
